Measured values published in ChEMBL document CHEMBL1133285, “Simple bi- and tricyclic inhibitors of human steroid 5alpha-reductase” (Bioorg Med Chem Lett, 2000).

How the values were obtained:
[1] = target: T1, 3-oxo-5-alpha-steroid 4-dehydrogenase 1 (Homo sapiens, UniProt P18405); test: In vitro inhibitory activity against Steroid 5-alpha-reductase type I
T1 sequence (P18405 whole entry): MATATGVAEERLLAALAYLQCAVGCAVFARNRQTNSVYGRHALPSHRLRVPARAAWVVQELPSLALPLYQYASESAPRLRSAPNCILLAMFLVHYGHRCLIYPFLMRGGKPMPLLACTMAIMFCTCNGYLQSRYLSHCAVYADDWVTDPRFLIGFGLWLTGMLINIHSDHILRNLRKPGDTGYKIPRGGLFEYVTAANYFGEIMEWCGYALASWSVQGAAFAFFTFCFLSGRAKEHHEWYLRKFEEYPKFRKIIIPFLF

[2] = target: T2, 3-oxo-5-alpha-steroid 4-dehydrogenase 2 (Homo sapiens) (UniProt P31213); test: In vitro inhibitory activity against Steroid 5-alpha-reductase type 2 at a concentration of 40 uM
T2 sequence (whole entry): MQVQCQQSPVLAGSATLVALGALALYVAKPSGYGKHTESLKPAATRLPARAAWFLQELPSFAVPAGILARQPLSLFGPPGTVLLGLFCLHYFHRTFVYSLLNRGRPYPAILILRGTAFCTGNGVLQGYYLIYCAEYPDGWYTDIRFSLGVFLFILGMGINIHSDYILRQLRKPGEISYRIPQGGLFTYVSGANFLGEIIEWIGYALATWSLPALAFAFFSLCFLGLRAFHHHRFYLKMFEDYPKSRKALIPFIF

[3] = target: T2, 3-oxo-5-alpha-steroid 4-dehydrogenase 2 (Homo sapiens); test: In vitro inhibitory activity against Steroid 5-alpha-reductase type 2 at a concentration of 10 uM
[4] = target: T3, 3-oxo-5-alpha-steroid 4-dehydrogenase 2 (Homo sapiens, UniProt P31213); test: In vitro inhibitory activity against Steroid 5-alpha-reductase type 2
T3 sequence (P31213 whole entry): T2 sequence (whole entry)
In short: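 Type 2 SR enzyme preparation, with inhibitors prepared and tested as in the type 1 assay. The mixture of labelled (80 nM) and unlabelled testosterone substrate is incubated 1 h at 37 °C. Androgens are separated by HPLC and quantified by in-line flow radioactivity detection. The assay is calibrated with known type 2 inhibitors.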

IC50 [1] [nM] | inhibition [2] [%] | inhibition [3] [%] | IC50 [4] [nM] | Compound
2480 | 13.5 |  |  | CN1CC(c2ccccc2)CCC1=O (centres undefined)
 |  | 20 |  | O=C(O)c1ccc2c(c1)CCc1cc(Br)ccc1-2
1690 |  |  |  | CN1CC(c2ccc(Cl)cc2)CCC1=O (centres undefined)
120 |  |  |  | CN1C(=O)CC[C@@]2(C)C1=CCc1cc(Cl)ccc12
1450 | 19.9 |  |  | CN1C(=S)CC[C@@H]2c3ccccc3CC[C@H]21
152 |  |  | 340 | O=C(O)c1ccc2c(c1)CCc1cc(/C=C/c3ccccc3)ccc1-2
107 |  |  | 617 | CN1CC(c2ccc(/C=C/c3ccccc3)cc2)CCC1=O (centres undefined)
3360 | 14 |  |  | CN1CC(c2ccc(Cl)cc2)CCC1=S (centres undefined)
183 | 21.6 |  |  | CN1C(=S)CC[C@]2(C)c3ccc(Cl)cc3CC[C@@H]12
302 |  |  | 579 | CN1CC(c2ccc(/N=N/c3ccccc3)cc2)CCC1=O (centres undefined)
377 | 13.2 |  |  | CN1C(=S)CC[C@@]2(C)C1=CCc1cc(Cl)ccc12
